Series [1] has as its target T1, Monoamine oxidase (Rattus norvegicus, UniProt P19643+P21396).
T1 sequence (P19643 whole entry): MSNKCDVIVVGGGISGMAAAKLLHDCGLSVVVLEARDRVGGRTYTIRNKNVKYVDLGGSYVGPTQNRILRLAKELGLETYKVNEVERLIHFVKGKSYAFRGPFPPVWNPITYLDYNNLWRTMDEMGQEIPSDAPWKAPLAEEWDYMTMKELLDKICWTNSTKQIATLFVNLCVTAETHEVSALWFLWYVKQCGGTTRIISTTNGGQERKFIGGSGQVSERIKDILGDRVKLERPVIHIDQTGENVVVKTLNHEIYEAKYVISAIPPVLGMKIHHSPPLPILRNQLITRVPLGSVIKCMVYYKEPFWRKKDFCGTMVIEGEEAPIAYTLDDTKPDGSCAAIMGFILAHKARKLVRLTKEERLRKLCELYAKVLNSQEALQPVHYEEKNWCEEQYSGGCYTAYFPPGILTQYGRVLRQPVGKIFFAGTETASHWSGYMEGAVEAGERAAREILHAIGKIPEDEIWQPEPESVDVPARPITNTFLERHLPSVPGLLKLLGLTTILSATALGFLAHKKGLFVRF
T1 sequence (P21396 whole entry): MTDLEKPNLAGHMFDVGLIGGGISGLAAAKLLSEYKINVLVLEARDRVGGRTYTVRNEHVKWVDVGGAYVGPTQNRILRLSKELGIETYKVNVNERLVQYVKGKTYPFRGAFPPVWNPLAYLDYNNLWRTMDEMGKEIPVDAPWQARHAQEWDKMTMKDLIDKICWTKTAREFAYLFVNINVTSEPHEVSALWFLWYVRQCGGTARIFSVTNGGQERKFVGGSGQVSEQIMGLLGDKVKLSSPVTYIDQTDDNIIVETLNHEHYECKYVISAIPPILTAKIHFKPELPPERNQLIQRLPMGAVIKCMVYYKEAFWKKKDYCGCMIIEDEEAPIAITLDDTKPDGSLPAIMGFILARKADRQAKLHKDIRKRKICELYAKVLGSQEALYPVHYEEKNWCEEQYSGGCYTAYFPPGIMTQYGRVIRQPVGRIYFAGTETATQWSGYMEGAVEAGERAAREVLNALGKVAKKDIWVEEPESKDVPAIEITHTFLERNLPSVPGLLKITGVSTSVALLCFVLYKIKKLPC
The experiment in a line: Ratio of Kinetic constants (Km vs. Vmax). The class given is protein assay.

In series [2] the target is T1, Monoamine oxidase. The series can be described thus: Kinetic constant (Vmax) determined in rat brain mitochondria. Put shortly: (§1)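 Mitochondria from rat brain were isolated by differential centrifugation with a Ficoll gradient, lysed in pH 7.4 phosphate buffer with sodium azide, and diluted to 400–800 μg protein/mL. Incubations at 37 °C for 30 min used seven substrate concentrations from 0.0125 to 1 mM, plus 2 and 4 mM for poor substrates. H2O2 was read with ABTS–horseradish peroxidase. Km and Vmax came from Lineweaver-Burk plots: three days, duplicates, mean of six ± SD.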

Series [3] is filed under the species Rattus norvegicus. The series can be described thus: Tested for pargyline-induced inhibition of MAO-catalyzed oxidation in rat brain mitochondria (Specific inhibitor = Pargyline hydrochloride at 2.5 uM) (Control = 30.65). Format: functional.
The species named for series [4] is Rattus norvegicus. The series can be described thus: (§2) Kinetic constant (Km) determined in rat brain mitochondria. The class given is functional. Put shortly: as §1
The species named for series [5] is Rattus norvegicus. The experiment in a line: Tested for pargyline-induced inhibition of MAO-catalyzed oxidation in rat brain mitochondria (Specific inhibitor = Pargyline hydrochloride at 2.5 uM) (Control = 33.85). Format: functional.
The subject of series [6] is Monoamine oxidase (Rattus norvegicus). The series can be described thus: Percent inhibition of MAO-catalyzed oxidation in rat brain mitochondria induced by pargyline.
For series [7], the target named is T1, Monoamine oxidase. The series is described as §2. Put shortly: as §1
The species entered for series [8] is Rattus norvegicus. The experiment in a line: Tested for pargyline-induced inhibition of MAO-catalyzed oxidation in rat brain mitochondria (Specific inhibitor = Pargyline hydrochloride at 2.5 uM) (Control = 17.95). The class given is functional.
Series [9] concerns the target T1, Monoamine oxidase. The series can be described thus: Tested for pargyline-induced inhibition of MAO-catalyzed oxidation in rat brain mitochondria (Specific inhibitor = Pargyline hydrochloride at 2.5 uM) (Control = 16.58). The class given is functional.
Series [10] concerns the target T1, Monoamine oxidase. The description is as §2. Put shortly: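 Rat brain mitochondria (Ficoll gradient, lysed in phosphate buffer pH 7.4 with azide) at 400–800 μg protein/mL. Incubated 30 min at 37 °C with substrate at 0.0125–1 mM, plus 2 and 4 mM for poor substrates. H2O2 read by ABTS–horseradish peroxidase against a standard curve. Km by Lineweaver-Burk; three separate days in duplicate, mean of six ± SD.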
The source holds these as a separate data set.

The species named for series [11] is Rattus norvegicus. The experiment in a line: Tested for pargyline-induced inhibition of MAO-catalyzed oxidation in rat brain mitochondria (Specific inhibitor = Pargyline hydrochloride at 2.5 uM) (Control = 28.60). Format: functional.
The species entered for series [12] is Rattus norvegicus. The series can be described thus: Tested for pargyline-induced inhibition of MAO-catalyzed oxidation in rat brain mitochondria (Specific inhibitor = Pargyline hydrochloride at 2.5 uM) (Control = 19.20). The class given is functional.
The species entered for series [13] is Rattus norvegicus. The series can be described thus: Tested for pargyline-induced inhibition of MAO-catalyzed oxidation in rat brain mitochondria (Specific inhibitor = Pargyline hydrochloride at 2.5 uM) (Control = 18.87). Format: functional.
For series [14], the species on record is Rattus norvegicus. The experiment in a line: Tested for pargyline-induced inhibition of MAO-catalyzed oxidation in rat brain mitochondria (Specific inhibitor = Pargyline hydrochloride at 2.5 uM) (Control = 31.40). Format: functional.

With `Cc1cccc(CC2=CCN(C)CC2)c1`, the Ratio on Monoamine oxidase [1] is 6.95. In addition, the Vmax at Monoamine oxidase [2] is given as 45533000 (nM of H202) min-1 (ug of protein)-1. In the series filed under Rattus norvegicus [3], this molecule displayed an Inhibition ((nM of H202) min-1 (ug of protein)-1) of 9.49. The Michaelis constant (Km) in the series filed under Rattus norvegicus [4] was 77.1 µM.

Regarding `CN1CC=C(Cc2cccs2)CC1`, the Ratio at Monoamine oxidase [1] is reported as 9.86. Further, the Vmax on Monoamine oxidase [2] is reported as 38133000 (nM of H202) min-1 (ug of protein)-1. In the series filed under Rattus norvegicus [5], this molecule displayed an Inhibition ((nM of H202) min-1 (ug of protein)-1) of 10.9. Further, the Km in the series filed under Rattus norvegicus [4] turned out to be 42.2 µM. For the same molecule, in [6], the Inhibition is 68%.

Consider `CC(C1=CCN(C)CC1)c1ccccc1` (stereo not given), for which the Ratio at Monoamine oxidase [1] was found to be 1.26. Moreover, on Monoamine oxidase [2], the Vmax is on record as 4187000 (nM of H202) min-1 (ug of protein)-1. For the same molecule, at Monoamine oxidase [7], the Km turned out to be 70.2 µM.

Take `CN1CC=C(CCc2ccccc2)CC1`: the Ratio at Monoamine oxidase [1] was 3.74. For the same molecule, the Vmax on Monoamine oxidase [2] is 38533000 (nM of H202) min-1 (ug of protein)-1. In addition, the Inhibition ((nM of H202) min-1 (ug of protein)-1) in the series filed under Rattus norvegicus [8] is 8.22. For the same molecule, the Km in the series filed under Rattus norvegicus [4] amounted to 119 µM. Also, the Inhibition in series [6] is listed as 54%.

On to `CN1CC=C(c2ccccc2)CC1`, for which, at Monoamine oxidase [2], the Vmax was 27033000 (nM of H202) min-1 (ug of protein)-1. For the same molecule, on Monoamine oxidase [9], the Inhibition is recorded as 0 (nM of H202) min-1 (ug of protein)-1. The Km on Monoamine oxidase [10] worked out at 134 µM.

`CN1CC=C(/C=C/c2cccc(Br)c2)CC1`: the Ratio on Monoamine oxidase [1] worked out at 0.565. Further, at Monoamine oxidase [2], the Vmax is given as 2690000 (nM of H202) min-1 (ug of protein)-1. Also, the Km on Monoamine oxidase [7] turned out to be 187 µM.

Turning to `NCc1ccccc1` [BENZYLAMINE], the Vmax at Monoamine oxidase [2] is on record as 33600000 (nM of H202) min-1 (ug of protein)-1. Besides, the Km on Monoamine oxidase [7] is 169 µM.

Consider `CN1CC=C(Cc2cccc3ccccc23)CC1`, for which the Ratio at Monoamine oxidase [1] turned out to be 5.03. Further, the Vmax at Monoamine oxidase [2] is recorded as 38233000 (nM of H202) min-1 (ug of protein)-1. The molecule also came in with an Inhibition ((nM of H202) min-1 (ug of protein)-1) in the series listed under Rattus norvegicus [11] of 26.4. Besides, the Km in the series filed under Rattus norvegicus [4] amounted to 76.5 µM. For the same molecule, the Inhibition in [6] was found to be 8%.

As for `Cc1ccccc1CC1=CCN(C)CC1`, the Ratio on Monoamine oxidase [1] worked out at 3.71. Besides, the Vmax on Monoamine oxidase [2] was 21933000 (nM of H202) min-1 (ug of protein)-1. Moreover, in the series filed under Rattus norvegicus [12], the Inhibition ((nM of H202) min-1 (ug of protein)-1) was 9.24. In the series listed under Rattus norvegicus [4], the Km came out at 58.8 µM.

With `CN1CC=C(Cc2ccc(Cl)cc2)CC1`, the Ratio on Monoamine oxidase [1] is on record as 5.15. In addition, the Vmax at Monoamine oxidase [2] was 23900000 (nM of H202) min-1 (ug of protein)-1. This molecule returned an Inhibition ((nM of H202) min-1 (ug of protein)-1) in the series listed under Rattus norvegicus [13] of 10.3. In the series filed under Rattus norvegicus [4], the Km worked out at 49.4 µM.

As to `Cc1ccc(CC2=CCN(C)CC2)cc1`, the Ratio at Monoamine oxidase [1] is 5.17. Also, the Vmax on Monoamine oxidase [2] is 8.1e+06 (nM of H202) min-1 (µg of protein)-1. The Km at Monoamine oxidase [7] stood at 15.9 µM.

With `CN1CC=C(Cc2ccc(O)cc2)CC1`, on Monoamine oxidase [1], the Ratio is recorded as 0.38. Further, on Monoamine oxidase [2], the Vmax is on record as 9850000 (nM of H202) min-1 (ug of protein)-1. Besides, the Km on Monoamine oxidase [7] was 363 µM.

For `CN1CC=C(C(Oc2ccc(Br)cc2)c2ccccc2)CC1` (stereo not given), the Ratio on Monoamine oxidase [1] is 0.74. For the same molecule, the Vmax at Monoamine oxidase [2] is given as 3137000 (nM of H202) min-1 (ug of protein)-1. Also, the Km at Monoamine oxidase [7] is 57.2 µM.

On to `COc1ccc(CC2=CCN(C)CC2)cc1`, for which, at Monoamine oxidase [1], the Ratio was found to be 7.87. Further, on Monoamine oxidase [2], the Vmax was 18000000 (nM of H202) min-1 (ug of protein)-1. Moreover, the Km on Monoamine oxidase [7] came out at 24.8 µM.

Turning to `CN1CC=C(CCc2cccc(Cl)c2)CC1`, the Ratio on Monoamine oxidase [1] is on record as 4.44. Further, the Vmax on Monoamine oxidase [2] was 6477000 (nM of H202) min-1 (ug of protein)-1. At Monoamine oxidase [7], the Km came out at 20.8 µM.

On to `CN1CC=C(Cc2ccccc2)CC1`, for which, on Monoamine oxidase [1], the Ratio is on record as 9.36. For the same molecule, the Vmax on Monoamine oxidase [2] is listed as 39800000 (nM of H202) min-1 (ug of protein)-1. The Inhibition ((nM of H202) min-1 (ug of protein)-1) in the series filed under Rattus norvegicus [14] was 3.71. The Km in the series listed under Rattus norvegicus [4] was found to be 44.4 µM.

For the molecule `CN1CC=C(Cc2ccc(I)cc2)CC1`, the Ratio on Monoamine oxidase [1] was 2.38. Also, the Vmax on Monoamine oxidase [2] was 6290000 (nM of H202) min-1 (ug of protein)-1. The Km at Monoamine oxidase [7] was determined as 36.1 µM.

Source of the values: ChEMBL document CHEMBL1125023, “Flexible N-methyl-4-phenyl-1,2,3,6-tetrahydropyridine analogues: synthesis and monoamine oxidase catalyzed bioactivation” (J Med Chem, 1990).
